# Rows were chosen to be rich in hits. Some 2.1% of all compounds tested hit in one or more screens of this group.
# CCR6 antag – CCR6 receptor antagonists, primary screen, cell-based, CHO-K1, luminescence, beta-arrestin, uHTS | C-C chemokine receptor type 6 (Homo sapiens), P51684 | CHO-K1 CCR6 PathHunter beta-arrestin, CCL20-stimulated | inhibition, % at 20 µM | 340,000 tested, 0.49% active | AID 493098, 2011;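 active = compounds whose inhibition of the agonist-driven luminescence signal at 20 µM reaches about 50%, limit read from the data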;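 note: cells stimulated with CCL20 at 14 nM final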
# EBI2 block – EBI2 receptor antagonists, beta-arrestin recruitment, primary screen, cell-based, luminescence, 7a,25-OHC stimulation, uHTS; 360,000 tested, 0.81% active; G-protein coupled receptor 183 (Homo sapiens), P32249; 7a,25-OHC stimulated; AID 651636, 2012; inhibition, % at 5 µM; in the data active = inhibition above about 38%;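 note: enzyme fragment complementation signal reports receptor beta-arrestin coupling in cells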
# CXCR6 block – CXCR6 receptor inhibitors, primary screen, cell-based, beta-arrestin, luminescence, CHO-K1 PathHunter, 1536-well; inhibition, % at 20 µM; 360,000 tested, 0.36% active; in the data active = inhibition above about 34%, passing the limit was not always enough;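 note: antagonist mode with CXCL16 agonist at 10 nM final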
# APJ antag – antagonists of human apelin receptor APJ, primary screen, CHO-K1 cells, beta-arrestin complementation, luminescence; P35414; inhibition, % at 20 µM; 330,000 tested, 0.32% active; AID 2521, 2010;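 active = inhibition above about 40% at 20 µM, limit read from the data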;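 note: cells challenged with 10 nM apelin-13 agonist together with compound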
# m5-HT2A agonist – mouse Htr2a agonists via beta-arrestin recruitment, primary screen, cell-based, luminescence; CHO-K1 mHTR2A beta-arrestin complementation; percent of 30 µM serotonin response; activation, % at 7.6 µM; 360,000 tested, 0.66% active;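 active = activation above a run cutoff, the mean activation of all tested compounds plus 3 SD, cut at about 14% in these data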
# Target sequence (P35363 whole entry, looked up): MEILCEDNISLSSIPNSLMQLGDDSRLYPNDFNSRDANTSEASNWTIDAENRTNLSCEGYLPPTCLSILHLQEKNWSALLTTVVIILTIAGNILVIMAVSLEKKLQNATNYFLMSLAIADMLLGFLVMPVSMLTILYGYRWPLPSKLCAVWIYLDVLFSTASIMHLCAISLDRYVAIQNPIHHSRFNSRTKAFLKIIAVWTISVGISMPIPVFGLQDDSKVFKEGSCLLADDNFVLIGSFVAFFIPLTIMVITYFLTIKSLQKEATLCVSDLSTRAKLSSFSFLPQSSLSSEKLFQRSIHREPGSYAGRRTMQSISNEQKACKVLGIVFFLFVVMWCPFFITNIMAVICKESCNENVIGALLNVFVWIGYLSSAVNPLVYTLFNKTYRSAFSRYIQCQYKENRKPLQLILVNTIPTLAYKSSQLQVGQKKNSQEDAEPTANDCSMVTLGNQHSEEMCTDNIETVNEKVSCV
# APJ ag – agonists of human apelin receptor APJ, primary screen, CHO-K1 cells, PathHunter beta-arrestin, luminescence; activation, % at 20 µM; 330,000 tested, 0.11% active; 0% DMSO wells, 100% apelin; AID 2520, 2010; P35414;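 active = activation more than six SD over the plate average, tested at 20 µM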
#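 system = engineered CHO-K1 APJ arrestin reporter cells | input = 1000 cells per well | timing = overnight seeding, 90 min compound at 25 °C, 1 h detection | measured by = enzyme-fragment complementation luminescence | read-out = beta-arrestin recruitment to APJ as agonist activity, luminescent signal | control set = negative DMSO alone, positive Apelin-13 at 10 nM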
# APJ ag confirm – agonists of human apelin receptor APJ, confirmation, cell-based, single concentration, CHO-K1, beta-arrestin, luminescence. shares compounds with APJ ag. CHO-K1 APJ PathHunter beta-arrestin. activation, % at 20 µM. 310 tested, 10% active. AID 2764, 2010;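 active = activation above 40%, taking the highest of four retests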
# Numbers stand for hits; . = inactive; / = not tested or not shown.
SMILES,CCR6 antag,EBI2 block,CXCR6 block,APJ antag,m5-HT2A agonist,APJ ag,APJ ag confirm
CC1=NNC(=O)/C1=C\c1cn(-c2ccccc2)nc1-c1cccs1,.,68,.,.,.,26,.
O=C(CCc1ccc(Oc2cc([N+](=O)[O-])cc([N+](=O)[O-])c2)cc1)N1CCCCC1,.,.,.,.,.,.,/
COc1c(O)c(O)c2oc(-c3ccccc3)cc(=O)c2c1OC,.,.,.,.,.,.,/
O=C(COC(=O)c1cc(S(=O)(=O)N2CCOCC2)ccc1O)NCc1ccc2c(c1)OCO2,.,.,.,.,.,.,/
Cc1cc(C)n2nc3nc(N4CCCCC4)nc(-c4ccco4)c3c2n1,.,.,.,.,.,73,41
CCNc1c(N)c(=O)oc2ccccc12,.,.,.,.,.,.,/
CCCc1cc(=O)[nH]c(SCC(=O)N(CCOC)c2c(N)n(Cc3ccccc3)c(=O)[nH]c2=O)n1,.,.,.,.,.,.,/
COC(=O)c1cnc(Oc2ccc(NC(=O)NC(=O)c3ccccc3Cl)cc2)cc1C(F)(F)F,.,.,.,.,.,19.6,.
CCCC1OC(c2cc3c(cc2Cl)OCO3)OCC1CC (stereo not drawn),.,.,.,/,.,/,/
COc1cccc(NC(=O)Nc2nc(-c3ccc(OC)c(OC)c3)cs2)c1,.,.,.,.,.,19,.
COc1ccc(C(c2nnnn2C(C)(C)C)N2CCN(c3nc4ccccc4s3)CC2)cc1OC (stereo not drawn),.,.,.,/,.,/,/
CC(C)(C)c1ccc(/C=N/Nc2nncn2N)cc1,.,.,.,.,.,.,/
Oc1ccc(/C=N/Nc2ccnc3cc(Cl)ccc23)cc1O,.,.,.,.,.,15.3,.
COc1ccc(-c2nc(-c3ccc(NC(=O)c4ccc(Br)o4)cc3)no2)cc1OC,.,.,.,.,.,47.2,.
COC(=O)[C@]1(Cc2ccccc2)N[C@H](CN(C)C(=O)Nc2ccc(OC)cc2)[C@@H]2C(=O)N(Cc3ccccc3)C(=O)[C@@H]21,.,.,.,.,.,12,.
CC1=NOC(=O)/C1=C/c1ccc(-c2ccc(Cl)cc2)o1,/,.,64,.,.,20,.
Cc1ccc(S(=O)(=O)N2C(=O)CCC2C(=O)O/N=C(\N)c2ccc([N+](=O)[O-])cc2)cc1 (stereo not drawn),.,.,.,.,.,35.8,.
CC(C)[C@H](NC(=O)c1ccccc1F)C(=O)OCC(=O)NC1CC1,.,.,.,.,.,.,/
CC(CC(=O)N1CCN(c2cccc(Cl)c2)CC1)S(=O)(=O)c1ccc2c(c1)NC(=O)CO2 (stereo not drawn),.,.,.,.,.,33,.
Oc1ccccc1CNc1ccc(Br)cn1,.,.,.,.,.,18.2,.
Cc1ccc(/C=N/NC(=O)CSc2nnc(-c3ccc(Cl)cc3)n2-c2ccc(Cl)cc2)o1,.,.,.,.,.,28,163
Cc1ccc(NC(=O)C/C(N)=N/OC(=O)c2ccccc2)cc1,.,.,.,.,.,10.9,.
CC1=C/C(=N\OS(=O)(=O)c2ccccc2)C(C)=CC1=O,.,.,.,.,.,109,86
N/C(=N\OC(=O)c1ccc2ccccc2c1)c1ccccc1Cl,.,.,.,.,.,43.5,.
COc1ccc2oc(C(=O)Nc3ccc(S(=O)(=O)N(C)C4CCN(C)CC4)cc3)c(C)c2c1,.,.,.,.,.,51,.
SMILES,CCR6 antag,EBI2 block,CXCR6 block,APJ antag,m5-HT2A agonist,APJ ag,APJ ag confirm
CC1(C)CC(=O)C2=C(C1)Nc1ccccc1NC2,.,.,.,.,.,.,/
O=C(CCNC(=O)N1CC(=O)Nc2ccccc21)Nc1cccc(Cl)c1,.,.,.,.,.,.,/
c1ccc(CNc2nc(NCc3ccccc3)c3ccccc3n2)cc1,.,.,.,.,.,28,.
CN(C(=O)Cn1nnc(-c2ccccc2)n1)C1CCS(=O)(=O)C1 (stereo not drawn),.,.,.,.,.,.,/
Cc1cccc(C(=O)Nc2scc(-c3ccc(Br)cc3)c2C(=O)O)c1,.,.,.,.,.,.,/
CCOC(=O)CSc1nc2ccc(Nc3nc(N4CCOCC4)nc(N4CCOCC4)n3)cc2s1,.,.,.,.,.,19,.
O=C(Nc1ccc(N2CCN(C(=O)c3cccs3)CC2)cc1)c1ccco1,.,.,.,.,.,.,/
O=C1C=C(c2ccc(Cl)nc2)C[C@@H](c2ccc3c(c2)OCO3)C1,.,.,.,.,.,.,/
Cc1ccc(/C=N/NC(=O)CSc2nnc(-c3ccccc3)n2-c2ccc(Cl)cc2)o1,.,.,.,.,.,14,43
O=C(CSc1n[nH]c(=O)n1C1CC1)Nc1cc(Cl)ccc1Oc1ccccc1,.,.,.,.,.,12.5,.
Cc1cccc(NC(=O)c2ncn3c2C(=O)N[C@H](C)C3)c1,/,.,.,/,.,/,/
CCOc1ncccc1C(=O)Nc1cc(S(=O)(=O)N2CCCCC2)ccc1OC,.,.,.,.,.,25.0,.
COc1cc(-c2nc(-c3ccc(NC(=O)c4ccc(Br)o4)cc3)no2)cc(OC)c1OC,.,.,.,.,.,.,/
O=C(C[C@H]1C/C=C\CC[C@@H](Cc2ccc(F)cc2)C(=O)OC[C@H]2CCCN2C1=O)N[C@@H](CO)Cc1ccccc1,.,.,.,.,.,.,/
COc1ccc(C)cc1NC(=O)CNC(=O)c1sc2ccccc2c1Cl,.,.,.,.,.,.,/
C=CCN1CC(C(=O)N2CCC(Cc3ccc(Cl)cc3)(C(=O)OCC)CC2)CC1=O (stereo not drawn),.,.,.,.,.,.,/
